From ChEMBL document CHEMBL5058577, “EUbOPEN Chemogenomics Library 2 (Multiplex)” (2022)

System: U2OS
Experiment: Multiplex assay against U2OS
Assay type: toxicity, cell-based
Details: human
Outline: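 Imaging took place on a CQ1 microscope at 37°C and 5% CO2 once compound had been added to live cells stained at seeding with Hoechst33342, BioTracker Green Microtubule Cytoskeleton Dye, MitoTracker Red and Annexin V Alexa Fluor 680. CellPathfinder machine-learning gating classed cells as Hoechst high-intensity objects or normal cells, classed normal cells as having healthy, pyknosed or fragmented nuclei, and classed pyknosed cells as mitotic or apoptotic. Tubulin, mitochondrial-mass and membrane-permeability phenotypes are per cents of the healthy-nucleus cells.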

[1] = 12 h, 1 µM, compound concentration 1 uM, replicate 1
[2] = 12 h, 1 µM, compound concentration 1 uM, replicate 2
[3] = 12 h, 10 µM, compound concentration 10 uM, replicate 1
[4] = 12 h, 10 µM, compound concentration 10 uM, replicate 2
[5] = 24 h, 1 µM, compound concentration 1 uM, replicate 1
[6] = 24 h, 1 µM, compound concentration 1 uM, replicate 2
[7] = 24 h, 10 µM, compound concentration 10 uM, replicate 1
[8] = 24 h, 10 µM, compound concentration 10 uM, replicate 2
[9] = 48 h, 1 µM, compound concentration 1 uM, replicate 1
[10] = 48 h, 1 µM, compound concentration 1 uM, replicate 2
[11] = 48 h, 10 µM, compound concentration 10 uM, replicate 1
[12] = 48 h, 10 µM, compound concentration 10 uM, replicate 2

## O=c1nc2[nH]c3ccccc3nc-2c(=O)[nH]1 [ALLOXAZINE]
[1]
  Population Apoptotic (%): 70%
  Population Fragmented Nuclei (%): 25%
  Population Healthy Nuclei (%): 61%
  Population Hoechst High Intensity Objects (%): 2%
  Population Membrane Permeable-Phenotype (%): 5%
  Population Mitochondria Different-Phenotype (%): 0%
  Population Mitotic Cells (%): 29%
  Population Normal (%): 97%
  Population Pyknosed Nuclei (%): 12%
  Population Tubulin-Different-Phenotype (%): 3%
  Total Cell Count: 195
[2]
  Population Apoptotic (%): 75%
  Population Fragmented Nuclei (%): 15%
  Population Healthy Nuclei (%): 74%
  Population Mitochondria Different-Phenotype (%): 5%
  Population Mitotic Cells (%): 25%
  Population Pyknosed Nuclei (%): 10%
  Total Cell Count: 122
[3]
  Population Apoptotic (%): 86%
  Population Fragmented Nuclei (%): 33%
  Population Healthy Nuclei (%): 59%
  Population Hoechst High Intensity Objects (%): 0%
  Population Membrane Permeable-Phenotype (%): 7%
  Population Mitochondria Different-Phenotype (%): 0%
  Population Mitotic Cells (%): 13%
  Population Normal (%): 99%
  Population Pyknosed Nuclei (%): 7%
  Population Tubulin-Different-Phenotype (%): 1%
  Total Cell Count: 212
[4]
  Population Apoptotic (%): 88%
  Population Fragmented Nuclei (%): 13%
  Population Healthy Nuclei (%): 78%
  Population Hoechst High Intensity Objects (%): 1%
  Population Mitochondria Different-Phenotype (%): 5%
  Population Mitotic Cells (%): 11%
  Population Normal (%): 98%
  Population Tubulin-Different-Phenotype (%): 3%
  Total Cell Count: 119
[5]
  Population Apoptotic (%): 73%
  Population Fragmented Nuclei (%): 24%
  Population Healthy Nuclei (%): 66%
  Population Hoechst High Intensity Objects (%): 1%
  Population Membrane Permeable-Phenotype (%): 4%
  Population Mitochondria Different-Phenotype (%): 1%
  Population Mitotic Cells (%): 26%
  Population Normal (%): 98%
  Population Pyknosed Nuclei (%): 8%
  Population Tubulin-Different-Phenotype (%): 2%
  Total Cell Count: 261
[6]
  Population Apoptotic (%): 57%
  Population Fragmented Nuclei (%): 16%
  Population Healthy Nuclei (%): 74%
  Population Hoechst High Intensity Objects (%): 2%
  Population Membrane Permeable-Phenotype (%): 5%
  Population Mitochondria Different-Phenotype (%): 5%
  Population Mitotic Cells (%): 42%
  Population Normal (%): 97%
  Population Pyknosed Nuclei (%): 9%
  Total Cell Count: 146
[7]
  Population Apoptotic (%): 78%
  Population Fragmented Nuclei (%): 30%
  Population Healthy Nuclei (%): 61%
  Population Hoechst High Intensity Objects (%): 0%
  Population Membrane Permeable-Phenotype (%): 8%
  Population Mitochondria Different-Phenotype (%): 2%
  Population Mitotic Cells (%): 21%
  Population Normal (%): 99%
  Population Pyknosed Nuclei (%): 8%
  Population Tubulin-Different-Phenotype (%): 2%
  Total Cell Count: 237
[8]
  Population Apoptotic (%): 75%
  Population Fragmented Nuclei (%): 16%
  Population Healthy Nuclei (%): 80%
  Population Hoechst High Intensity Objects (%): 2%
  Population Membrane Permeable-Phenotype (%): 5%
  Population Mitochondria Different-Phenotype (%): 4%
  Population Mitotic Cells (%): 25%
  Population Normal (%): 97%
  Population Pyknosed Nuclei (%): 2%
  Population Tubulin-Different-Phenotype (%): 3%
  Total Cell Count: 148
[9]
  Population Apoptotic (%): 84%
  Population Fragmented Nuclei (%): 19%
  Population Healthy Nuclei (%): 71%
  Population Hoechst High Intensity Objects (%): 1%
  Population Membrane Permeable-Phenotype (%): 1%
  Population Mitochondria Different-Phenotype (%): 1%
  Population Mitotic Cells (%): 15%
  Population Normal (%): 98%
  Population Pyknosed Nuclei (%): 9%
  Population Tubulin-Different-Phenotype (%): 1%
  Total Cell Count: 362
[10]
  Population Apoptotic (%): 76%
  Population Fragmented Nuclei (%): 18%
  Population Healthy Nuclei (%): 72%
  Population Hoechst High Intensity Objects (%): 6%
  Population Membrane Permeable-Phenotype (%): 4%
  Population Mitochondria Different-Phenotype (%): 2%
  Population Mitotic Cells (%): 23%
  Population Normal (%): 93%
  Population Pyknosed Nuclei (%): 8%
  Population Tubulin-Different-Phenotype (%): 2%
  Total Cell Count: 207
[11]
  Population Apoptotic (%): 90%
  Population Fragmented Nuclei (%): 26%
  Population Healthy Nuclei (%): 66%
  Population Hoechst High Intensity Objects (%): 1%
  Population Membrane Permeable-Phenotype (%): 5%
  Population Mitochondria Different-Phenotype (%): 1%
  Population Mitotic Cells (%): 9%
  Population Normal (%): 98%
  Population Pyknosed Nuclei (%): 6%
  Population Tubulin-Different-Phenotype (%): 2%
  Total Cell Count: 321
[12]
  Population Apoptotic (%): 76%
  Population Fragmented Nuclei (%): 12%
  Population Healthy Nuclei (%): 79%
  Population Membrane Permeable-Phenotype (%): 3%
  Population Mitotic Cells (%): 23%
  Population Pyknosed Nuclei (%): 8%
  Total Cell Count: 210
